Tests used:
Type in all cases: functional
[1] = species on record: Oryctolagus cuniculus; experiment: Compound was evaluated for the ability to lower total serum cholesterol levels in 4 Watanabe heritable hyperlipidemic (WHHL) rabbits on day 56.
How it was run: (§1)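 Modified WHHL rabbits (British half-lop × WHHL cross, homozygous LDL-receptor deficient), age 14 ± 1 weeks, fed 100 g/day rabbit chow repelleted with compound at 1% (wt/wt), content checked by HPLC; controls got plain chow (n = 10). Total serum cholesterol measured enzymatically on days 0, 28, 56 and 84; group mean ± SEM (mg/dL).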

[2] = Molar content of compound in low-density lipoprotein (LDL) was obtained from the ratio of molecules to that of LDL particles.
How it was run: (§2)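 Day-84 plasma (EDTA) from rabbits fed 1% drug in chow. LDL isolated by sequential ultracentrifugation at d = 1.019–1.063 g/mL, brought back to the original serum volume, and drug measured by HPLC. Molecules per particle calculated from LDL protein, taking apoB (mw 500 000) as one copy per particle. Mean ± SEM.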

[3] = species on record: Oryctolagus cuniculus; experiment: Compound was evaluated for the ability to lower total serum cholesterol levels in 4 Watanabe heritable hyperlipidemic (WHHL) rabbits on day 84.; how it was run: as §1
[4] = species on record: Oryctolagus cuniculus; experiment: Compound concentration in low-density lipoprotein (LDL).; how it was run: as §2
[5] = species on record: Oryctolagus cuniculus; experiment: Compound was evaluated for the ability to lower total serum cholesterol levels in 4 Watanabe heritable hyperlipidemic (WHHL) rabbits on day 28.; how it was run: as §1
[6] = species on record: Oryctolagus cuniculus; experiment: Compound concentration in serum.
How it was run: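 Rabbits fed 1% (wt/wt) drug in chow (100 g/day) for 84 days. Serum taken at sacrifice on day 84 and extracted with ether/ethanol; extract dried under N2, redissolved, and run on reverse-phase C18 HPLC in acetonitrile/water (85/15) at 1.5 mL/min with detection at 240 nm. Results given as μg/mL, mean ± SEM.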

[7] = species on record: Oryctolagus cuniculus; experiment: Compound was evaluated for the ability to lower total serum cholesterol levels in 4 Watanabe heritable hyperlipidemic (WHHL) rabbits on day 0.; how it was run: as §1
[8] = species on record: Oryctolagus cuniculus; experiment: Prevention of Cu2+-induced lipid peroxidation of LDL.
How it was run: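 LDL (d 1.019–1.063 g/mL) isolated from each drug-fed rabbit at day 84 and dialyzed against PBS. Incubated with 5 μM CuSO4 (final) at 37 °C for 3 h; reaction stopped with EDTA. 50 μg LDL treated with TCA and 0.67% TBA at 90 °C for 30 min. TBARS read at 532 nm against an MDA standard curve (0–5 nmol).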

[9] = species on record: Oryctolagus cuniculus; experiment: Percent atherosclerotic lesions in WHHL rabbits.
How it was run: (§3)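 WHHL rabbits (homozygous LDL-receptor deficient, British half-lop cross, 14 ± 1 weeks) fed 100 g/day chow containing 1% (wt/wt) drug for 84 days, then killed by iv pentobarbital. Aortas stained with Sudan IV; sudanophilic area in thoracic aorta quantified by digital image analysis from staining density. Values are percent lesion area per group.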

[10] = species on record: Oryctolagus cuniculus; experiment: Compound was evaluated for the ability to lower total serum cholesterol levels in 5 Watanabe heritable hyperlipidemic (WHHL) rabbits on day 84.; how it was run: as §1
[11] = species on record: Oryctolagus cuniculus; experiment: Compound was evaluated for the ability to lower total serum cholesterol levels in 5 Watanabe heritable hyperlipidemic (WHHL) rabbits on day 28.; how it was run: as §1
[12] = species on record: Oryctolagus cuniculus; experiment: % atherosclerotic lesions in WHHL rabbits.; how it was run: as §3
[13] = species on record: Oryctolagus cuniculus; experiment: Compound was evaluated for the ability to lower total serum cholesterol levels in 5 Watanabe heritable hyperlipidemic (WHHL) rabbits on day 56.; how it was run: as §1
[14] = species on record: Oryctolagus cuniculus; experiment: Compound was evaluated for the ability to lower total serum cholesterol levels in 5 Watanabe heritable hyperlipidemic (WHHL) rabbits on day 0.; how it was run: as §1

SMILES | Cholesterol Concentration [1] [mg/dL] | Molar content (Molecules (LDL particle)-1) [2] | Cholesterol Concentration [3] [mg/dL] | Drug Conc (LDL) [4] [µg/mL] | Cholesterol Concentration [5] [mg/dL] | Drug Conc (serum) [6] [µg/mL] | Cholesterol Concentration [7] [mg/dL] | Lipid peroxidation (nM MDA (mg LDL)-1) [8] | Lesion [9] [%] | Cholesterol Concentration [10] [mg/dL] | Cholesterol Concentration [11] [mg/dL] | Lesion [12] [%] | Cholesterol Concentration [13] [mg/dL] | Cholesterol Concentration [14] [mg/dL]
CC(C)(Sc1cc(C(C)(C)C)c(O)c(C(C)(C)C)c1)Sc1cc(C(C)(C)C)c(O)c(C(C)(C)C)c1 [PROBUCOL] | 731 | 11.3 | 698 | 41 | 728 | 56 | 658 | 25 | 47 |  |  |  |  | 
CC(C)(C)c1cc(SCSc2cc(C(C)(C)C)c(O)c(C(C)(C)C)c2)cc(C(C)(C)C)c1O |  | 20.3 |  | 65 |  | 135 |  | 16 |  | 734 | 905 | 39 | 766 | 890
CCCCC(C)(Sc1cc(C)c(O)c(C(C)(C)C)c1)Sc1cc(C)c(O)c(C(C)(C)C)c1 |  | 0.7 |  | 3 |  | 6.4 |  | 33 |  | 1095 | 1042 | 81 | 1079 | 1005
CCCC(C)(Sc1cc(C(C)(C)C)c(O)c(C(C)(C)C)c1)Sc1cc(C(C)(C)C)c(O)c(C(C)(C)C)c1 | 796 | 6.2 | 782 | 23 | 885 | 42 | 685 | 30 |  |  |  | 53 |  | 

From ChEMBL document CHEMBL1125734, “Antioxidant activity of probucol and its analogues in hypercholesterolemic Watanabe rabbits” (1991)
